Data reported in ChEMBL document CHEMBL1821679, “Targeting the heat shock protein 90 dimer with dimeric inhibitors” (J Med Chem, 2011).
The source made the active and inactive calls. No cut-off for these calls is given here.

Assays:
[1] = tested on: SK-BR-3; assay: Antiproliferative activity against human SKBR3 cells after 72 hrs by MTS/PMS assay; assay type: functional, cell-based; conditions: SK-BR-3, 72 h
Outline: (§1)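 Cells grown in medium with non-essential amino acids, 2 mM L-glutamine, streptomycin, penicillin and 10% FBS at 37 °C, 5% CO2; seeded 2000/well, attached overnight. Test agent added over a concentration range in DMSO (1% final), 72 h exposure. Viable cells counted by MTS/PMS read-out against 1% DMSO wells as 100% proliferation. IC50 taken as mean ± SD of at least two separate experiments, each in triplicate.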

[2] = tested on: MCF7; assay: Antiproliferative activity against human MCF7 cells after 72 hrs by MTS/PMS assay; assay type: functional, cell-based; conditions: MCF7, 72 h; outline: as §1
[3] = Antiproliferative activity against human PC3MM2 cells after 72 hrs by MTS/PMS assay; assay type: functional, cell-based; conditions: PC3MM2, 72 h; outline: as §1
[4] = tested on: A549; assay: Antiproliferative activity against human A549 cells after 72 hrs by MTS/PMS assay; assay type: functional, cell-based; conditions: A549, 72 h; outline: as §1
[5] = tested on: HT-29; assay: Antiproliferative activity against human HT-29 cells after 72 hrs by MTS/PMS assay; assay type: functional, cell-based; conditions: HT-29, 72 h; outline: as §1
[6] = molecular target: T1, Heat shock protein HSP90 (Homo sapiens) (UniProt P07900+P08238); assay: Inhibition of Hsp90 in human MCF7 cells assessed as induction of Her2 degradation at 5 fold IC50 after 24 hrs by Western blot method; assay type: cell-based
Outline: (§2)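 MCF-7 cells treated 24 h with compound in DMSO (1% final); geldanamycin 500 nM served as positive control and DMSO as vehicle control. Cells harvested in cold PBS and lysed 1 h on ice in RIPA with 1 mM PMSF, 2 mM orthovanadate and protease inhibitors. Lysates clarified 14,000g, 15 min, 4 °C. Protein (20 µg, BCA) resolved under reducing conditions and blotted on PVDF for Her2, Raf and Akt, with actin as loading control. Detection by HRP secondary antibody and chemiluminescence.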

[7] = molecular target: T1, Heat shock protein HSP90 (Homo sapiens); assay: Inhibition of Hsp90 in human MCF7 cells assessed as induction of Her2 degradation at 0.5 fold IC50 after 24 hrs by Western blot method; assay type: cell-based; outline: as §2
[8] = molecular target: T1, Heat shock protein HSP90 (Homo sapiens); assay: Inhibition of Hsp90 in human MCF7 cells assessed as induction of Raf degradation at 5 fold IC50 after 24 hrs by Western blot method; assay type: cell-based; outline: as §2
[9] = molecular target: T1, Heat shock protein HSP90 (Homo sapiens); assay: Inhibition of Hsp90 in human MCF7 cells assessed as induction of Raf degradation at 0.5 fold IC50 after 24 hrs by Western blot method; assay type: cell-based; outline: as §2
[10] = molecular target: T1, Heat shock protein HSP90 (Homo sapiens); assay: Inhibition of Hsp90 in human MCF7 cells assessed as induction of Akt degradation at 5 fold IC50 after 24 hrs by Western blot method; assay type: cell-based; outline: as §2
[11] = molecular target: T1, Heat shock protein HSP90 (Homo sapiens); assay: Inhibition of Hsp90 in human MCF7 cells assessed as induction of Akt degradation at 0.5 fold IC50 after 24 hrs by Western blot method; assay type: cell-based; outline: as §2

`COc1ccc(C(=O)Nc2cc3ccc(O[C@@H]4OC(C)(C)[C@H](OC)[C@@H](O)[C@H]4O)c(C)c3oc2=O)cc1-c1cc(C(=O)Nc2cc3ccc(O[C@@H]4OC(C)(C)[C@H](OC)[C@@H](O)[C@H]4O)c(C)c3oc2=O)ccc1OC` gave an IC50 [1] of 1160 nM, an IC50 [2] of 760 nM and an IC50 [3] of 36700 nM. For the same molecule, the IC50 [4] was 35400 nM, the IC50 [5] was 36500 nM and the inhibition [6] was “Active”. For the same molecule, the inhibition [7] was “Active”, the inhibition [8] was “Active” and the inhibition [9] was “Active”. The inhibition [10] was “Active” and the inhibition [11] was “Active”.
In the case of `COc1ccc(C(=O)Nc2cc3ccc(O[C@@H]4OC(C)(C)[C@H](OC)[C@@H](O)[C@H]4O)c(OC)c3oc2=O)cc1-c1cc(C(=O)Nc2cc3ccc(O[C@@H]4OC(C)(C)[C@H](OC)[C@@H](O)[C@H]4O)c(OC)c3oc2=O)ccc1OC`, the IC50 [1] is reported as 910 nM, the IC50 [2] is reported as 880 nM and the IC50 [3] is reported as 270 nM. The IC50 [4] was 210 nM, the IC50 [5] was 270 nM and the inhibition [6] was “Active”. For the same molecule, the inhibition [7] was “Active”, the inhibition [8] was “Active” and the inhibition [9] was “Active”. The inhibition [10] was “Active” and the inhibition [11] was “Active”.
In the case of `Cc1c(OCCCN(C)C)ccc2cc(NC(=O)C/C=C/CC(=O)Nc3cc4ccc(OCCCN(C)C)c(C)c4oc3=O)c(=O)oc12`, the IC50 [1] is reported as 460 nM, the IC50 [2] is reported as 840 nM and the IC50 [3] is reported as 15200 nM. For the same molecule, the IC50 [4] was 19400 nM, the IC50 [5] was 12200 nM and the inhibition [6] was “inactive”. The inhibition [7] was “inactive”, the inhibition [8] was “inactive” and the inhibition [9] was “inactive”. The inhibition [10] was “inactive” and the inhibition [11] was “inactive”.
Molecule `Cc1c(OC2CCN(C)CC2)ccc2cc(NC(=O)CC/C=C/CCC(=O)Nc3cc4ccc(OC5CCN(C)CC5)c(C)c4oc3=O)c(=O)oc12` has an IC50 [1] of 150 nM, an IC50 [2] of 270 nM and an IC50 [3] of 4190 nM. The IC50 [4] was 5540 nM, the IC50 [5] was 50 nM and the inhibition [6] was “Active”. The inhibition [7] was “Active”, the inhibition [8] was “Active” and the inhibition [9] was “Active”. The inhibition [10] was “Active” and the inhibition [11] was “Active”.
